NOD2-RIPK2 inh: blocks binding of human NOD2 to RIPK2 | inhibition, % at 4.98 µM | O43353 | CHO BLA complementation NOD2-RIPK2, CCF4 ratio | AID 624267 | actives 0.38% (n = 360,000); in the data active = inhibition above about 21%;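 note: 0% = vehicle only and 100% = reference blocker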
TLR4 MyD88 comp: inhibitors of human TLR4-MyD88 binding. O00206+Q99836. HeLa CL3-4 TLR4/MyD88 BLA complementation, FRET ratio. inhibition, % at 8.4 µM. actives 0.18% (n = 200,000). AID 861; in the data active = inhibition above about 25%;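 note: 0% = vehicle and 100% = reference inhibitor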
Target sequence (O00206 whole entry, looked up): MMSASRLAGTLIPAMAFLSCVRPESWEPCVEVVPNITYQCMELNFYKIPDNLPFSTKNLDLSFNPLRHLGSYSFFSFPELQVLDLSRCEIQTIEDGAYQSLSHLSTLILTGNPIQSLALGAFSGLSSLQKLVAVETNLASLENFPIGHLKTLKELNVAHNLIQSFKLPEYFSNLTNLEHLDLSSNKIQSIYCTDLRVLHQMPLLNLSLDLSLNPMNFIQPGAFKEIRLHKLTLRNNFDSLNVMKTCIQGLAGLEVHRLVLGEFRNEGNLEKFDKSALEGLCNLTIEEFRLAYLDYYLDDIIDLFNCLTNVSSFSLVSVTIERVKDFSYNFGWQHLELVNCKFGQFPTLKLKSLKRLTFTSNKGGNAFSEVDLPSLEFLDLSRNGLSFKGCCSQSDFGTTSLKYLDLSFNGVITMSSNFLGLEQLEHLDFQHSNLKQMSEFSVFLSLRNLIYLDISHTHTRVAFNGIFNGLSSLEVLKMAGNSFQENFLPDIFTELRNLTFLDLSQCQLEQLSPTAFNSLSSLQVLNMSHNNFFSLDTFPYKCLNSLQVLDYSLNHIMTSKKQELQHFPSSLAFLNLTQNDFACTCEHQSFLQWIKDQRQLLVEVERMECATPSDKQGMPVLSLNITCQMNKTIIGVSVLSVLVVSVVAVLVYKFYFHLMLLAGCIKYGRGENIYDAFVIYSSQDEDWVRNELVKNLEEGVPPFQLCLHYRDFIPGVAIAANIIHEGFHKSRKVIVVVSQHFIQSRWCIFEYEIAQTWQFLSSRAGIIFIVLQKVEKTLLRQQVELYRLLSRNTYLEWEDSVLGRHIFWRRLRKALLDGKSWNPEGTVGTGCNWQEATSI
Target sequence (Q99836 whole entry, looked up): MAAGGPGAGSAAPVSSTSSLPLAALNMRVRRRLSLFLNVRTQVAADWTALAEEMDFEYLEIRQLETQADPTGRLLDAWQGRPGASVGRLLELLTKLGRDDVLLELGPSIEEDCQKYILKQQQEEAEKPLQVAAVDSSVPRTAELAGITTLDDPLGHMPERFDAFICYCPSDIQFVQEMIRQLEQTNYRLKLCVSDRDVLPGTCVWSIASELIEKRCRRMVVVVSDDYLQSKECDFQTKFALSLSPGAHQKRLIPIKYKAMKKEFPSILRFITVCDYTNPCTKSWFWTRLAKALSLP
TLR9-MyD88 inh: TLR9-MyD88 interaction inhibition. AID 504734. inhibition, % at 4.98 µM. CHO BLA complementation TLR9-MyD88, CCF4 FRET ratio. actives 0.21% (n = 340,000);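 active = inhibition above the mean over all tested compounds plus 3 SD, cut at about 21% in these data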;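 note: 0% = DMSO only wells and 100% = clavulanate BLA inhibitor control wells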
CHOP UPR activ: apoptotic UPR (CHOP) activation. CHO-CHOP luciferase reporter, luminescence; percent of tunicamycin response over DMSO baseline. activation, % at 10 µM. AID 449763. actives 0.34% (n = 330,000);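 active = at 10 µM dose, activation of 40% or more, normalized to positive control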;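 note: 100% = tunicamycin at 10 µg/mL and 0% = DMSO alone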
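System: CHO-CHOP luciferase reporter cell line | Buffer or medium: F12 medium containing 10% fetal bovine serum | Doses: One dose, 10 µM in 0.5% DMSO | Times: 6 h compound exposure at 37 °C after overnight seeding | Signal: Luciferase luminescence | Read-out: % activation vs tunicamycin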
CHOP inhibitor: inhibitors of CHOP induction in ER stress response | CHO-K1 CHOP-promoter luciferase, tunicamycin-induced, 15-18 h | inhibition, % at 10 µM | actives 3.8% (n = 220,000) | AID 2732;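 active = compounds that reduced the stress-induced luciferase reporter signal by more than about 70% of percent inhibition, limit read from the data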;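 note: 0% = tunicamycin plus vehicle and 100% = wells without tunicamycin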
UPR XBP1 act: adaptive UPR (XBP1) activation. CHO-XBP1 luciferase reporter, IRE1-XBP1 UPR activation, luminescence; percent of tunicamycin response, DMSO as zero. activation, % at 20 µM. actives 0.33% (n = 330,000). AID 463104;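 active = versus positive control, 20 µM dose yields 30% or more activation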;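 note: 100% = tunicamycin at 10 µg/mL and 0% = DMSO only wells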
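Material: CHO-XBP1 cells stably carrying IRE1-XBP1-driven luciferase reporter / Amount: 1000 cells per well / Compound: 20 µM, 1% DMSO / Times: 6 h treatment, 37 °C / Detection: luciferase luminescence / Measure: % activation of reporter signal versus tunicamycin and DMSO controls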
UPR XBP1 confirm: adaptive UPR (XBP1) activation, confirmed | shares compounds with UPR XBP1 act | activation, % at 20 µM | actives 63% (n = 1,000) | AID 485299 | CHO-XBP1 IRE1-XBP1 luciferase reporter, luminescence;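 active = reporter signal at least 30% of the positive control's activation in two or more of four replicate wells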;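 note: plate controls were DMSO negative control for no effect and tunicamycin 10 µg/mL positive control for full effect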
* hit, by the source's call; nt = no result shown. The sample as a whole holds a higher share of hits than the screen did.

SMILES	NOD2-RIPK2 inh	TLR4 MyD88 comp	TLR9-MyD88 inh	CHOP UPR activ	CHOP inhibitor	UPR XBP1 act	UPR XBP1 confirm
O=C(Nc1cccc(Cl)c1)c1nc[nH]c1C(=O)NCCCCNC(=O)c1[nH]cnc1C(=O)Nc1cccc(Cl)c1	-2.0	nt	5.9	8.0	nt	60.2*	19.3
CCCCOc1ccccc1NC(=O)Cn1c(-c2nonc2N)nc2ccccc21	4.8	-6.4	-16.3	9.8	nt	101.2*	81.6*
O=C(N[C@@H]1C/C=C\C[C@H](CC(=O)N(CCO)Cc2ccccc2)C(=O)N[C@@H](Cc2ccccc2)COC1=O)OCC1c2ccccc2-c2ccccc21	-6.6	nt	-5.7	32.6	nt	49.7*	13.2
CN(C)S(=O)(=O)c1ccc(N2CCCC2)c(C(=O)Nc2nccs2)c1	-2.8	nt	-2.7	5.5	nt	59.7*	68.5*
Cc1cc(C(=O)Nc2ccc3c(c2)OCO3)cs1	4.0	-2.0	-2.9	2.6	-60.6	-2.1	nt
C[C@@H]1CC[C@@]23COC(=O)C2=CCC[C@@H]3[C@@]1(C)CC/C(=C/CO)CO	-27.7	nt	-1.3	0.9	nt	0.0	nt
COc1cccc(/C=N/NC(=O)CSc2cccc3cccnc23)c1	-4.4	nt	6.2	27.2	3.6	31.8*	21.6
O=C(NCCN1C(=O)S/C(=C\c2ccc(Cl)c(Cl)c2)C1=O)c1cnccn1	-1.4	4.7	-3.8	-0.1	49.5	2.7	nt
Cc1ccc(S(=O)(=O)Nc2ccccc2C(=O)Nc2nc(-c3ccc(F)cc3)cs2)cc1	0.7	11.8	8.6	15.8	67.0	3.7	nt
Cc1nc2sc(C(=O)Nc3ccccc3)c(N)c2c(C)c1[N+](=O)[O-]	-8.1	-3.3	-13.2	39.4	24.3	90.5*	18.8
COc1cc(/C=N/NC(N)=O)c(Br)cc1OCC(=O)Nc1ccccc1C	-0.9	-13.5	-3.4	4.2	51.4	109.2*	71.7*
COc1ccc(C2C=C(C)Nc3ncnn32)cc1 (centres undefined)	-22.6	nt	-0.8	6.9	nt	2.1	nt
N#CCCn1cc(/C=N/O)c(-c2ccc(Cl)cc2)n1	-1.2	0.4	2.2	-2.0	20.5	109.5*	-1.6
COc1ccc(C(C(=O)NC2CCCC2)N(C(=O)c2snc(-c3ccc(F)cc3)c2N)c2cccc(F)c2)cc1 (centres undefined)	0.7	2.9	-4.7	14.2	48.0	36.7*	15.9
Cc1ccc2oc(C(Cl)(Cl)Cl)cc(=O)c2c1	-3.1	4.3	-10.6	6.7	64.1	111.9*	120.8*
O=S1(=O)NC(=NCCOCCO)c2ccccc21	-15.7	6.2	0.7	3.6	11.6	-0.4	nt
Cc1cccc(NC(=S)NC2CCSc3ccccc32)c1 (centres undefined)	-0.4	nt	-6.9	-0.8	nt	-3.3	nt
COc1ccc(NC(=O)c2ccccc2NC(=O)CSc2ccc(Cl)cc2)cc1	-4.0	-7.0	5.8	2.3	-23.6	35.0*	6.2
CCOC(=O)c1nnc(-c2ccccc2)nc1Sc1ccccc1Cl	0.4	6.0	-6.3	9.6	53.0	38.1*	67.8*
Cc1ccc(C)c(OCc2nc(-c3cccnc3)no2)c1	3.0	12.5	-9.3	3.0	-6.5	2.5	nt
N#Cc1nc(Cc2ccccc2)oc1NCc1cccnc1	-12.3	10.7	6.0	-2.2	-15.9	0.7	nt
CC1(C)Cc2c(c(N3CCOCC3)nc3sc4c(NCC5CCCO5)nnnc4c23)CS1 (centres undefined)	2.8	nt	-14.2	9.3	-0.4	33.0*	6.1
CCc1ccc2[nH]c3nc(SCC(=O)NNC(=O)c4ccc(C(C)(C)C)cc4)nnc3c2c1	-4.5	5.6	4.5	1.7	88.8*	59.5*	42.4*
C[C@@H]1CN([C@@H](C)CO)C(=O)CCCn2nncc2CO[C@@H]1CN(C)S(=O)(=O)c1ccccc1	5.2	nt	-16.1	nt	nt	nt	nt
Nc1nc(Nc2ccc(Cl)cc2)nc2ccccc12	-0.9	8.1	2.5	24.5	64.0	32.8*	25.1
SMILES	NOD2-RIPK2 inh	TLR4 MyD88 comp	TLR9-MyD88 inh	CHOP UPR activ	CHOP inhibitor	UPR XBP1 act	UPR XBP1 confirm
Cc1ccccc1OCC(O)CNC1CCC(NCC(O)COc2ccccc2C)CC1 (centres undefined)	16.4	nt	-0.8	56.4*	nt	43.1*	11.4
O=C(CCc1nc(-c2ccc(Cl)cc2)no1)NC1CCCC1	0.8	nt	7.3	1.3	nt	-0.5	nt
CCCn1nnnc1NCc1ccccc1C	-8.9	nt	-14.6	2.1	nt	-2.6	nt
NS(=O)(=O)c1ccc(NC(=O)COC(=O)c2cn(-c3ccccc3)nc2-c2ccc(F)cc2)cc1	-9.5	-5.3	5.2	3.2	78.1*	68.4*	89.0*
COc1ccc(C(C(=O)NC2CCCC2)N(C(=O)c2snc(-c3ccc(F)cc3)c2N)c2ccccc2)cc1 (centres undefined)	-17.0	-7.6	3.7	19.2	28.4	31.9*	15.9
COc1cc(OC)cc(C(=O)Nc2ccc3nc4n(c(=O)c3c2)CCCCC4)c1	-3.5	nt	-7.0	6.4	nt	32.4*	36.0*
Cc1sc(NC(=O)c2ccco2)c(C(c2cccnc2)N2CCN(c3ccc(F)cc3)CC2)c1C (centres undefined)	7.5	1.4	-6.0	16.7	nt	32.6*	18.3
O=C1c2ccc([N+](=O)[O-])cc2S(=O)(=O)N1Cc1ccccc1	0.9	nt	1.4	24.3	nt	6.1	nt
C=CCc1c(C)nc2c(OC)cccc2c1Cl	-0.3	-13.3	-6.0	1.4	0.7	4.5	nt
O=C(NCc1ccccc1Cl)c1csc(COCCO)n1	3.3	nt	nt	nt	nt	nt	nt
CCn1cc(C(=O)OCC(=O)Nc2cccc(S(=O)(=O)N3CCOCC3)c2)c(=O)c2ccc(C)nc21	-9.7	4.9	-2.4	5.5	53.5	44.2*	7.1
COc1ccccc1CCNC(=O)C1CCN(c2nnc(C)c3c(C)n(-c4ccc(C)cc4)nc23)CC1	5.2	nt	2.1	5.3	nt	114.1*	138.6*
COc1ccc(NC(=O)COC(=O)CCCOc2ccc(Cl)cc2Cl)cc1	0.9	0.2	-9.3	0.7	32.8	75.2*	-0.9
Cc1ccc2nc(Nc3nc(-c4ccccc4)cc(=O)[nH]3)nc(C)c2c1	0.1	7.1	7.8	4.7	48.5	66.8*	72.3*
O=C(Nc1ccc2nn(-c3ccccc3)nc2c1)c1ccc(Br)o1	5.4	15.6	1.0	3.2	73.0*	34.6*	5.3
CCOC(=O)c1sc(-c2ccccc2)cc1NC(=O)Nc1ccc([N+](=O)[O-])cc1	-0.6	-4.9	-4.4	16.2	90.9*	199.1*	163.4*
COc1cc(CN2CCCCC2)ccc1OCc1ccccc1	0.2	nt	-2.0	3.5	nt	36.6*	1.3

Screening results (PubChem BioAssay)
